In ChEMBL document CHEMBL1129660, “Studies on 6-aminoquinolones: synthesis and antibacterial evaluation of 6-amino-8-methylquinolones” (J Med Chem, 1996):
≈ marks a conversion by molar mass, not a printed value.

Assays:
Bacteria = experiment: Geometric mean of antibacterial activity (Gram +ve bacteria) of the compound; format: functional
Procedure, shortened: (§1)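 Geometric means calculated from agar-dilution MICs (µg/mL), taken separately across the five Gram-positive and the eight Gram-negative panel strains.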

[1] = Geometric mean of antibacterial activity (Gram -ve bacteria) of the compound; format: functional; procedure, shortened: as §1
Proteus vulgaris = experiment: Antibacterial activity tested against Proteus vulgaris CNUR 5; format: functional
Procedure, shortened: (§2)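 MICs (µg/mL) determined by conventional agar dilution against a panel of eight Gram-negative and five Gram-positive reference strains.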

Providencia stuartii = experiment: Antibacterial activity tested against Providencia stuartii CNUR 5; format: functional; procedure, shortened: as §2
Pseudomonas aeruginosa = experiment: Antibacterial activity tested against P. ae (Pseudomonas aeruginosa) ATCC 9027; format: functional; procedure, shortened: as §2
Mus musculus [2] = experiment: Efficacy against Septicemia caused by Staphylococcus aureus in mice by Oral administration; format: functional
Procedure, shortened: (§3)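 S. aureus Smith ATCC19636, overnight brain-heart infusion culture diluted in 5% mucin, given i.p. (0.5 mL) to male and female CD-1 mice (18-22 g). Single s.c. or oral dose within 10 min of infection, drug in DMSO/0.5% methocel or as suspension. 3-5 dose groups of six mice; ED50 with 95% limits by Spearman-Kärber from day-7 survival.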

Staphylococcus aureus [3] = experiment: Antibacterial activity against Staphylococcus aureus ATCC 6538; format: functional; procedure, shortened: as §2
Staphylococcus aureus [4] = experiment: Antibacterial activity against Staphylococcus aureus MPR 5; format: functional; procedure, shortened: as §2
Mus musculus [5] = experiment: Efficacy against Septicemia caused by Staphylococcus aureus in mice by subcutaneous administration; format: functional; settings: sc; procedure, shortened: as §3
Enterococcus faecalis [6] = experiment: Antibacterial activity tested against Streptococcus faecalis LEP Br; format: functional; procedure, shortened: as §2
[7] = system: Staphylococcus epidermidis; experiment: Antibacterial activity tested against Staphylococcus epidermidis CPHL A2; format: functional; procedure, shortened: as §2
[8] = system: Staphylococcus epidermidis; experiment: Antibacterial activity tested against Staphylococcus epidermidis HCF Berset C; format: functional; procedure, shortened: as §2
Enterococcus faecium [9] = experiment: microbe, parasite or virus in culture
Enterococcus faecalis [10] = experiment: microbe, parasite or virus in culture
Staphylococcus aureus [11] = experiment: microbe, parasite or virus in culture
Staphylococcus aureus [12] = experiment: microbe, parasite or virus in culture; remark: listed apart in the source
Enterococcus faecium [13] = experiment: Antibacterial activity tested against Enterococcus faecium; Range is 0.25-4 ug/mL; format: functional
Escherichia coli [14] = experiment: Antibacterial activity tested against Escherichia coli ATCC 8739; format: functional; procedure, shortened: as §2
Enterococcus faecalis [15] = experiment: Antibacterial activity tested against Enterococcus faecalis; Range is 0.25-0.5 ug/mL; format: functional
Escherichia coli [16] = experiment: Antibacterial activity tested against Escherichia coli ISF 432; format: functional; procedure, shortened: as §2
Escherichia coli [17] = experiment: Inhibitory activity against gyrase supercoiling activity from Escherichia coli; format: functional
Procedure, shortened: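 Inhibition of DNA gyrase supercoiling activity, by a previously described protocol with slight modifications. IC50 derived by densitometric quantification of the supercoiled DNA peak in an agarose gel.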

Enterobacter cloacae = experiment: Antibacterial activity tested against Enterobacter cloacae OMNFI 174; format: functional
Klebsiella pneumoniae = experiment: Antibacterial activity tested against Klebsiella pneumoniae (Klebsiella pneumoniae) ATCC 10031; format: functional; procedure, shortened: as §2
Shigella = experiment: Antibacterial activity tested against Shigella enteritidis; format: functional; procedure, shortened: as §2
Staphylococcus aureus [18] = experiment: Antibacterial activity tested against Staphylococcus aureus Methicillin-and Ciprofloxacin resistants; Range is 4-32 ug/mL; format: functional
Staphylococcus aureus [19] = experiment: Antibacterial activity tested against Staphylococcus aureus; Range is 0.06-0.13 ug/mL; format: functional
Streptococcus pneumoniae [20] = experiment: Antibacterial activity tested against Streptococcus pneumoniae; Range is 0.5-2 ug/mL; format: functional
Enterococcus faecium [21] = experiment: Antibacterial activity tested against Enterococcus faecium; Range is 1-32 ug/mL; format: functional
Enterococcus faecalis [22] = experiment: Antibacterial activity tested against Enterococcus faecalis; format: functional
Staphylococcus aureus [23] = experiment: Antibacterial activity tested against Staphylococcus aureus Methicillin-and Ciprofloxacin resistants; Range is 2-4 ug/mL; format: functional
Streptococcus pneumoniae [24] = experiment: Antibacterial activity tested against Streptococcus pneumoniae; format: functional
Enterococcus faecium [25] = experiment: Antibacterial activity tested against Enterococcus faecium; Range is 1-2 ug/mL; format: functional
Enterococcus faecalis [26] = experiment: Antibacterial activity tested against Enterococcus faecalis; Range is 0.13-0.5 ug/mL; format: functional
Streptococcus pneumoniae [27] = experiment: Antibacterial activity tested against Streptococcus pneumoniae; Range is 1-2 ug/mL; format: functional
Staphylococcus aureus [28] = experiment: Antibacterial activity tested against Staphylococcus aureus; Range is 0.016-0.13 ug/mL; format: functional
Enterococcus faecium [29] = experiment: Antibacterial activity tested against Enterococcus faecium; Range is 0.06-1 ug/mL; format: functional
Staphylococcus aureus [30] = experiment: Antibacterial activity tested against Staphylococcus aureus Methicillin-and Ciprofloxacin resistants; Range is 0.05-1 ug/mL; format: functional
Staphylococcus aureus [31] = experiment: Antibacterial activity tested against Staphylococcus aureus; Range is 0.004-0.03 ug/mL; format: functional
Mus musculus [32] = species: Mus musculus; experiment: Minimum inhibitory concentration against Septicemia caused by Staphylococcus aureus in mice; format: functional

| Compound | Geometric mean (Bacteria) | Geometric mean [1] | MIC (Proteus vulgaris) | MIC (Providencia stuartii) | MIC (Pseudomonas aeruginosa) | ED50 (Mus musculus [2]) | MIC (Staphylococcus aureus [3]) | MIC (Staphylococcus aureus [4]) | ED50 (Mus musculus [5]) | MIC (Enterococcus faecalis [6]) | MIC [7] | MIC [8] | MIC (Escherichia coli [14]) | MIC (Escherichia coli [16]) | IC50 (Escherichia coli [17]) | MIC (Enterobacter cloacae) | MIC (Klebsiella pneumoniae) | MIC (Shigella) | MIC (Staphylococcus aureus [19]) | MIC (Enterococcus faecalis [22]) | other results |
| --- | --- | --- | --- | --- | --- | --- | --- | --- | --- | --- | --- | --- | --- | --- | --- | --- | --- | --- | --- | --- | --- |
| O=C(O)c1cn(C2CC2)c2cc(N3CCNCC3)c(F)cc2c1=O [CIPROFLOXACIN] | 0.092 | 0.033 | 0.5 mg/L (≈ 1.51 µM) | 0.06 mg/L (≈ 0.181 µM) | 0.06 mg/L (≈ 0.181 µM) | 7 mg/kg | 0.06 mg/L (≈ 0.181 µM) | 0.06 mg/L (≈ 0.181 µM) | 0.9 mg/kg | 0.5 mg/L (≈ 1.51 µM) | 0.06 mg/L (≈ 0.181 µM) | 0.06 mg/L (≈ 0.181 µM) | – | – | – | – | – | – | – | – | MIC (Enterococcus faecium [9]): 1 mg/L (≈ 3.02 µM); MIC (Enterococcus faecalis [10]): 0.5 mg/L (≈ 1.51 µM); MIC (Staphylococcus aureus [11]): 4 mg/L (≈ 12.1 µM); MIC (Staphylococcus aureus [12]): 0.13 mg/L (≈ 0.392 µM) |
| Cc1c(N2CCC(O)CC2)c(N)cc2c(=O)c(C(=O)O)cn(C3CC3)c12 | 0.106 | 0.495 | 16 mg/L (≈ 44.8 µM) | 1 mg/L (≈ 2.8 µM) | 2 mg/L (≈ 5.6 µM) | – | 0.06 mg/L (≈ 0.168 µM) | 0.125 mg/L (≈ 0.35 µM) | – | 0.5 mg/L (≈ 1.4 µM) | 0.06 mg/L (≈ 0.168 µM) | 0.06 mg/L (≈ 0.168 µM) | 1 mg/L (≈ 2.8 µM) | 0.03 mg/L (≈ 0.0839 µM) | 5.74 mg/L (≈ 16.1 µM) | 0.5 mg/L (≈ 1.4 µM) | 0.03 mg/L (≈ 0.0839 µM) | 0.25 mg/L (≈ 0.699 µM) | 0.06 mg/L (≈ 0.168 µM) | – | MIC (Enterococcus faecium [13]): 0.25 mg/L (≈ 0.699 µM); MIC (Enterococcus faecalis [15]): 0.25 mg/L (≈ 0.699 µM); MIC (Staphylococcus aureus [18]): 4 mg/L (≈ 11.2 µM); MIC (Streptococcus pneumoniae [20]): 0.5 mg/L (≈ 1.4 µM) |
| Cc1c(N2C[C@@H](C)O[C@@H](C)C2)c(N)cc2c(=O)c(C(=O)O)cn(C3CC3)c12 | 0.107 | 0.336 | 8 mg/L (≈ 21.5 µM) | 1 mg/L (≈ 2.69 µM) | 4 mg/L (≈ 10.8 µM) | – | 0.03 mg/L (≈ 0.0808 µM) | 0.03 mg/L (≈ 0.0808 µM) | – | 1 mg/L (≈ 2.69 µM) | 0.125 mg/L (≈ 0.337 µM) | 0.125 mg/L (≈ 0.337 µM) | 0.008 mg/L (≈ 0.0215 µM) | 0.008 mg/L (≈ 0.0215 µM) | > 50 mg/L | 1 mg/L (≈ 2.69 µM) | 0.08 mg/L (≈ 0.215 µM) | 1 mg/L (≈ 2.69 µM) | 0.06 mg/L (≈ 0.162 µM) | 0.05 mg/L (≈ 0.135 µM) | MIC (Enterococcus faecium [21]): 1 mg/L (≈ 2.69 µM); MIC (Staphylococcus aureus [23]): 2 mg/L (≈ 5.38 µM); MIC (Streptococcus pneumoniae [24]): 2 mg/L (≈ 5.38 µM) |
| Cc1c(N2CCCCC2)c(N)cc2c(=O)c(C(=O)O)cn(C3CC3)c12 | 0.123 | 0.225 | 8 mg/L (≈ 23.4 µM) | 0.5 mg/L (≈ 1.46 µM) | 1 mg/L (≈ 2.93 µM) | – | 0.06 mg/L (≈ 0.176 µM) | 0.06 mg/L (≈ 0.176 µM) | – | 0.5 mg/L (≈ 1.46 µM) | 0.125 mg/L (≈ 0.366 µM) | 0.125 mg/L (≈ 0.366 µM) | 0.03 mg/L (≈ 0.0879 µM) | 0.03 mg/L (≈ 0.0879 µM) | 3.22 mg/L (≈ 9.43 µM) | 0.25 mg/L (≈ 0.732 µM) | 0.03 mg/L (≈ 0.0879 µM) | 0.25 mg/L (≈ 0.732 µM) | – | – | MIC (Enterococcus faecium [25]): 1 mg/L (≈ 2.93 µM); MIC (Enterococcus faecalis [26]): 0.5 mg/L (≈ 1.46 µM); MIC (Staphylococcus aureus [23]): 2 mg/L (≈ 5.86 µM); MIC (Streptococcus pneumoniae [27]): 1 mg/L (≈ 2.93 µM); MIC (Staphylococcus aureus [28]): 0.016 mg/L (≈ 0.0469 µM) |
| Cc1c(N2CCc3ccccc3C2)c(N)cc2c(=O)c(C(=O)O)cn(C3CC3)c12 | 0.024 | 0.105 | 2 mg/L (≈ 5.14 µM) | 0.06 mg/L (≈ 0.154 µM) | 0.5 mg/L (≈ 1.28 µM) | 5 mg/kg | 0.008 mg/L (≈ 0.0205 µM) | 0.008 mg/L (≈ 0.0205 µM) | 1.3 mg/kg | 0.25 mg/L (≈ 0.642 µM) | 0.016 mg/L (≈ 0.0411 µM) | 0.03 mg/L (≈ 0.077 µM) | 0.008 mg/L (≈ 0.0205 µM) | 0.008 mg/L (≈ 0.0205 µM) | 3.58 mg/L (≈ 9.19 µM) | 0.25 mg/L (≈ 0.642 µM) | 0.06 mg/L (≈ 0.154 µM) | 0.25 mg/L (≈ 0.642 µM) | – | 0.06 mg/L (≈ 0.154 µM) | MIC (Enterococcus faecium [29]): 0.06 mg/L (≈ 0.154 µM); MIC (Staphylococcus aureus [30]): 0.05 mg/L (≈ 0.128 µM); MIC (Staphylococcus aureus [31]): 0.004 mg/L (≈ 0.0103 µM); MIC (Mus musculus [32]): 0.016 mg/L (≈ 0.0411 µM); MIC (Streptococcus pneumoniae [24]): 0.13 mg/L (≈ 0.334 µM) |
